In brackets after ≈: the same amount, converted by molar mass.
Columns and labels:
[1] = system: Enterococcus faecalis; test: Antibacterial activity against Enterococcus faecalis isolated from human incubated for 24 hrs followed by serial sub-cultivation for 24 hrs by microdilution; type: functional
Procedure, shortened: (§1)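 MBC: after the 24 h LB broth microdilution (1.0 × 10⁴ CFU per well, 160 rpm), wells were serially sub-cultured into fresh broth plates and incubated a further 24 h. MBC is the lowest concentration with no visible growth, taken as 99.5% killing of the original inoculum. Duplicate, repeated three times.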

[2] = system: Talaromyces funiculosus; test: Antifungal activity against Penicillium funiculosum ATCC 36839 incubated for 72 hrs followed by serial sub-cultivation for 72 hrs by serial dilution technique; type: functional; settings: ATCC 36839, 72 h
Procedure, shortened: (§2)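 MFC: material from 72 h malt broth microdilution wells was serially sub-cultured into fresh broth plates and incubated a further 72 h at 28 °C. Fungicidal concentration is taken from growth after sub-culture. Duplicate, repeated three times.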

[3] = system: Enterococcus faecalis; test: Antibacterial activity against Enterococcus faecalis isolated from human after 24 hrs by microdilution method; type: functional
Procedure, shortened: (§3)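 Broth microdilution in 96-well plates. Bacterial suspensions were adjusted in sterile saline to 1.0 × 10⁵ CFU/ml, prepared daily and kept at 4 °C. Compound was added to LB broth with 1.0 × 10⁴ CFU per well and shaken at 160 rpm for 24 h at […] (so in the source). MIC is the lowest concentration with no visible growth under a binocular microscope. OD655 was also read. Duplicate, repeated three times.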

[4] = system: Pseudomonas aeruginosa; test: Antibacterial activity against Pseudomonas aeruginosa ATCC 27853 incubated for 24 hrs followed by serial sub-cultivation for 24 hrs by microdilution; type: functional; settings: ATCC 27853, 24 h; procedure, shortened: as §1
[5] = system: Aspergillus niger; test: Antifungal activity against Aspergillus niger ATCC 6275 after 72 hrs by serial dilution technique; type: functional; settings: ATCC 6275, 72 h
Procedure, shortened: (§4)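 Modified microdilution in 96-well plates. Fungi were kept on malt agar at 4 °C. Spores were washed off in sterile 0.85% saline with 0.1% Tween 80. Compounds were dissolved at 1 mg/ml in 5% DMSO with 0.1% Tween 80 and added to malt broth with inoculum. Plates were shaken at 160 rpm for 72 h at 28 °C. Duplicate, repeated three times.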

[6] = system: Aspergillus fumigatus; test: Ratio of ketoconazole to compound for Aspergillus fumigatus isolated from human; type: functional
[7] = system: Aspergillus niger; test: Ratio of bifonazole to compound for Aspergillus niger ATCC 6275; type: functional
[8] = system: Micrococcus flavus; test: Antibacterial activity against Micrococcus flavus ATCC 10240 after 24 hrs by microdilution method; type: functional; settings: ATCC 10240, 24 h; procedure, shortened: as §3
[9] = system: Aspergillus ochraceus; test: Antifungal activity against Aspergillus ochraceus after 72 hrs by serial dilution technique
[10] = system: Salmonella typhimurium; test: Antibacterial activity against Salmonella Typhimurium ATCC 13311 incubated for 24 hrs followed by serial sub-cultivation for 24 hrs by microdilution; type: functional, Salmonella enterica subsp. enterica serovar Typhimurium; settings: Salmonella enterica, ATCC 13311, 24 h; procedure, shortened: as §1
[11] = system: Penicillium ochrochloron; test: Ratio of bifonazole to compound for Penicillium ochrochloron ATCC 9112; type: functional
[12] = system: Escherichia coli; test: Antibacterial activity against Escherichia coli ATCC 35210 incubated for 24 hrs followed by serial sub-cultivation for 24 hrs by microdilution; type: functional; settings: ATCC 35210, 24 h; procedure, shortened: as §1
[13] = system: Salmonella typhimurium; test: Antibacterial activity against Salmonella Typhimurium ATCC 13311 after 24 hrs by microdilution method; type: functional, Salmonella enterica subsp. enterica serovar Typhimurium; settings: Salmonella enterica, ATCC 13311, 24 h; procedure, shortened: as §3
[14] = system: Candida albicans; test: Antifungal activity against Candida albicans isolated from human incubated for 72 hrs followed by serial sub-cultivation for 72 hrs by serial dilution technique; type: functional; procedure, shortened: as §2
[15] = system: Talaromyces funiculosus; test: Ratio of bifonazole to compound for Penicillium funiculosum ATCC 36839; type: functional
[16] = system: Aspergillus flavus; test: Antifungal activity against Aspergillus flavus ATCC 9643 incubated for 72 hrs followed by serial sub-cultivation for 72 hrs by serial dilution technique; type: functional; settings: ATCC 9643, 72 h; procedure, shortened: as §2
[17] = system: Aspergillus ochraceus; test: Ratio of bifonazole to compound for Aspergillus ochraceus ATCC 12066; type: functional
[18] = system: Penicillium ochrochloron; test: Antifungal activity against Penicillium ochrochloron ATCC 9112 incubated for 72 hrs followed by serial sub-cultivation for 72 hrs by serial dilution technique; type: functional; settings: ATCC 9112, 72 h; procedure, shortened: as §2
[19] = system: Micrococcus flavus; test: Antibacterial activity against Micrococcus flavus ATCC 10240 incubated for 24 hrs followed by serial sub-cultivation for 24 hrs by microdilution; type: functional; settings: ATCC 10240, 24 h; procedure, shortened: as §1
[20] = system: Trichoderma viride; test: Antifungal activity against Trichoderma viride IAM 5061 incubated for 72 hrs followed by serial sub-cultivation for 72 hrs by serial dilution technique; type: functional; settings: IAM 5061, 72 h; procedure, shortened: as §2
[21] = system: Penicillium ochrochloron; test: Ratio of ketoconazole to compound for Penicillium ochrochloron ATCC 9112; type: functional
[22] = system: Staphylococcus aureus; test: Antibacterial activity against Staphylococcus aureus ATCC 6538 incubated for 24 hrs followed by serial sub-cultivation for 24 hrs by microdilution method; type: functional; settings: ATCC 6538, 24 h; procedure, shortened: as §1
[23] = system: Staphylococcus aureus; test: Antibacterial activity against Staphylococcus aureus ATCC 6538 after 24 hrs by microdilution method; type: functional; settings: ATCC 6538, 24 h; procedure, shortened: as §3
[24] = system: Listeria monocytogenes; test: Antibacterial activity against Listeria monocytogenes NCTC 7973 after 24 hrs by microdilution method; type: functional; settings: NCTC 7973, 24 h; procedure, shortened: as §3
[25] = system: Aspergillus ochraceus; test: Antifungal activity against Aspergillus ochraceus ATCC 12066 after 72 hrs by serial dilution technique; type: functional; settings: ATCC 12066, 72 h; procedure, shortened: as §4
[26] = system: Trichoderma viride; test: Ratio of bifonazole to compound for Trichoderma viride IAM 5061; type: functional
[27] = system: Bacillus cereus; test: Antibacterial activity against clinical isolate of Bacillus cereus after 24 hrs by microdilution method; type: functional; procedure, shortened: as §3
[28] = system: Listeria monocytogenes; test: Antibacterial activity against Listeria monocytogenes NCTC 7973 incubated for 24 hrs followed by serial sub-cultivation for 24 hrs by microdilution; type: functional; settings: NCTC 7973, 24 h; procedure, shortened: as §1
[29] = system: Candida albicans; test: Ratio of ketoconazole to compound for Candida albicans isolated from human; type: functional
[30] = system: Pseudomonas aeruginosa; test: Antibacterial activity against Pseudomonas aeruginosa ATCC 27853 after 24 hrs by microdilution method; type: functional; settings: ATCC 27853, 24 h; procedure, shortened: as §3
[31] = system: Escherichia coli; test: Antibacterial activity against Escherichia coli ATCC 35210 after 24 hrs by microdilution method; type: functional; settings: ATCC 35210, 24 h; procedure, shortened: as §3
[32] = system: Candida albicans; test: Ratio of bifonazole to compound for Candida albicans isolated from human; type: functional
[33] = system: Aspergillus ochraceus; test: Antifungal activity against Aspergillus ochraceus ATCC 12066 incubated for 72 hrs followed by serial sub-cultivation for 72 hrs by serial dilution technique; type: functional; settings: ATCC 12066, 72 h; procedure, shortened: as §2
[34] = system: Aspergillus ochraceus; test: Ratio of ketoconazole to compound for Aspergillus ochraceus ATCC 12066; type: functional
[35] = system: Penicillium ochrochloron; test: Antifungal activity against Penicillium ochrochloron ATCC 9112 after 72 hrs by serial dilution technique; type: functional; settings: ATCC 9112, 72 h; procedure, shortened: as §4
[36] = system: Pseudomonas aeruginosa; test: Ratio of ampicillin MIC to compound MIC for Pseudomonas aeruginosa ATCC 27853; type: functional
[37] = system: Bacillus cereus; test: Antibacterial activity against clinical isolate of Bacillus cereus incubated for 24 hrs followed by serial sub-cultivation for 24 hrs by microdilution; type: functional; procedure, shortened: as §1
[38] = system: Aspergillus flavus; test: Antifungal activity against Aspergillus flavus ATCC 9643 after 72 hrs by serial dilution technique; type: functional; settings: ATCC 9643, 72 h; procedure, shortened: as §4
[39] = system: Trichoderma viride; test: Antifungal activity against Trichoderma viride IAM 5061 after 72 hrs by serial dilution technique; type: functional; settings: IAM 5061, 72 h; procedure, shortened: as §4
[40] = system: Talaromyces funiculosus; test: Antifungal activity against Penicillium funiculosum ATCC 36839 after 72 hrs by serial dilution technique; type: functional; settings: ATCC 36839, 72 h; procedure, shortened: as §4
[41] = system: Aspergillus niger; test: Antifungal activity against Aspergillus niger ATCC 6275 incubated for 72 hrs followed by serial sub-cultivation for 72 hrs by serial dilution technique; type: functional; settings: ATCC 6275, 72 h; procedure, shortened: as §2
[42] = system: Aspergillus fumigatus; test: Antifungal activity against Aspergillus fumigatus isolated from human incubated for 72 hrs followed by serial sub-cultivation for 72 hrs by serial dilution technique; type: functional; procedure, shortened: as §2
[43] = system: Candida albicans; test: Antifungal activity against Candida albicans isolated from human after 72 hrs by serial dilution technique; type: functional; procedure, shortened: as §4

MIC [3]: 51.7 µM (≈ 15 µg/mL)
MIC [5]: 34.5 µM (≈ 10 µg/mL)
MIC [8]: 34.5 µM (≈ 10 µg/mL)
MIC [9]: 34.5 µM (≈ 10 µg/mL)
MIC [13]: 51.7 µM (≈ 15 µg/mL)
MIC [23]: 68.9 µM (≈ 20 µg/mL)
MIC [24]: 86.2 µM (≈ 25 µg/mL)
MIC [25]: 68.9 µM (≈ 20 µg/mL)
MIC [27]: 51.7 µM (≈ 15 µg/mL)
MIC [30]: 68.9 µM (≈ 20 µg/mL)
MIC [31]: 68.9 µM (≈ 20 µg/mL)
MIC [35]: 34.5 µM (≈ 10 µg/mL)
MIC [38]: 68.9 µM (≈ 20 µg/mL)
MIC [39]: 34.5 µM (≈ 10 µg/mL)
MIC [40]: 34.5 µM (≈ 10 µg/mL)
MIC [43]: 34.5 µM (≈ 10 µg/mL)
Structure (SMILES): CCNc1nc(C)c(C(=O)/C=C/c2cccc(F)c2)s1
MBC [1]: 68.9 µM (≈ 20 µg/mL)
MFC [2]: 68.9 µM (≈ 20 µg/mL)
MBC [4]: 68.9 µM (≈ 20 µg/mL)
Ratio [6]: 10
Ratio [7]: 10
MBC [10]: 51.7 µM (≈ 15 µg/mL)
Ratio [11]: 10
MBC [12]: 86.2 µM (≈ 25 µg/mL)
MFC [14]: 68.9 µM (≈ 20 µg/mL)
Ratio [15]: 10
MFC [16]: 86.2 µM (≈ 25 µg/mL)
Ratio [17]: 10
MFC [18]: 68.9 µM (≈ 20 µg/mL)
MBC [19]: 86.2 µM (≈ 25 µg/mL)
MFC [20]: 68.9 µM (≈ 20 µg/mL)
Ratio [21]: 10
MBC [22]: 103 µM (≈ 30 µg/mL)
Ratio [26]: 10
MBC [28]: 86.2 µM (≈ 25 µg/mL)
Ratio [29]: 10
Ratio [32]: 10
MFC [33]: 86.2 µM (≈ 25 µg/mL)
Ratio [34]: 10
Ratio [36]: 10
MBC [37]: 68.9 µM (≈ 20 µg/mL)
MFC [41]: 68.9 µM (≈ 20 µg/mL)
MFC [42]: 68.9 µM (≈ 20 µg/mL)
